Only some compounds are listed: those with a hit (about 6.1% of all), similar ones and a draw of the others.
BB579 growth dn: growth inhibitors of yeast BB579 in restrictive medium, primary screen, yeast lifespan-shortening project, S. cerevisiae; OD615, 48 h; 140,000 compounds, 0.51% hits; inhibition, % at 10 µM;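 active = inhibition above a set limit, 3 SD over the mean compound inhibition, cut at about 44% in these data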
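Test system: DeaD yeast strain BB579 / Buffer or medium: restrictive glucose-based CSMM-D medium / Doses: single 10 µM dose / Schedule: 4 h cell preincubation, 48 h compound exposure, 30 °C humidified / Technique: culture absorbance at 615 nm / Controls: amphotericin B positive control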
hDAT+cocaine: changed hDAT dopamine uptake under cocaine IC80, either direction, primary screen, cocaine antagonist project, cell-based, LLC-PK1 hDAT, [14C]-dopamine uptake, MLSMR; LLC-PK1 hDAT cells, [14C]-dopamine uptake with cocaine IC80; actives deviate in either direction; AID 449768, 2010; 110,000 compounds, 1.3% hits; B-score at 10 µM;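 active = Z score or B-score, a plate-position-corrected score, falls beyond the plate's 99.7% confidence bounds, in either direction; inactive = both scores lie inside the 99.7% bounds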
Target sequence (Q01959 whole entry, looked up): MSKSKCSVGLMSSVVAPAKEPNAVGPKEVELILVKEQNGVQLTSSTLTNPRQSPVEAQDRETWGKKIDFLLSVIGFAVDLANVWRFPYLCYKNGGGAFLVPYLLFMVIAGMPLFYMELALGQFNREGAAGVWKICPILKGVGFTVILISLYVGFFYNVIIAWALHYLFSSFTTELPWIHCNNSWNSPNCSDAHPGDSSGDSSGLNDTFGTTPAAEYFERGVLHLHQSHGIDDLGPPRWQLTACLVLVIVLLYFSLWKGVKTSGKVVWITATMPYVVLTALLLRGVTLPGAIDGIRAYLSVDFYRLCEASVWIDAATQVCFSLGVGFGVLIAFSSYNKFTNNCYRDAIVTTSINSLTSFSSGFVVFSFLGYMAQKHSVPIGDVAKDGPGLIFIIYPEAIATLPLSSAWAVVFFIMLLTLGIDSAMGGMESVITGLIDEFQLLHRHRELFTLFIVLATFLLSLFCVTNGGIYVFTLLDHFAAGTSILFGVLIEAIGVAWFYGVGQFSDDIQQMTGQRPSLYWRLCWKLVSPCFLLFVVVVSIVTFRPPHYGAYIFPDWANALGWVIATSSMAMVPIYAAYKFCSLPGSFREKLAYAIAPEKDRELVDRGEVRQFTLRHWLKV
Measles CPE: compounds protecting cells from measles virus cytopathic effect, primary screen, measles RdRp inhibitor project, single point, MLSMR library, absorbance. Measles virus-infected cells, CPE protection. protection (pct of control), % at 4 µM. 140,000 compounds, 1.5% hits. AID 841, 2007; in the data active = protection mostly above about 24%, no sharp cut-off; inactive = mostly below about 26%
Yeast lifespan up: compounds extending yeast replicative lifespan, primary screen, S. cerevisiae, OD615; 130,000 compounds, 0.68% hits; S. cerevisiae growth with nicotinamide; deaD strain in restrictive glucose medium; inhibition of the nicotinamide effect, % at 10 µM;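 active = inhibition above a set limit, placed 3 SD over the median of all compounds, cut at about 26% in these data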
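Material: Modified budding yeast, DeaD strain | Medium: Restrictive glucose medium | Probe or stimulus: 1.5 mM nicotinamide | Dosing: Single dose 10 µM compound, 0.25% DMSO | Times: 48 h at 30 °C | Technique: OD615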
WT yeast gro inh: growth inhibition of WT strain, primary screen, mitochondrial fusion inhibitor project, WT and mutant strains, chemical genetic; mitochondrial fusion phenotypic screen; inhibition, % at 10 µM; 190,000 compounds, 2.1% hits; AID 1362, 2008; in the data active = inhibition above about 58%; tested in S. cerevisiae
RAM network inh: inhibitors of the yeast RAM network, primary screen, dse1pr::URA3 reporter, 5-FOA selection; AID 868, 2007; inhibition, % at 50 µM; 190,000 compounds, 1.8% hits; S. cerevisiae dse1pr::URA3 reporter, 5-FOA growth OD615, 2 d; analog-sensitive cbk1-as2 kinase mutant strain;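 active = inhibition above a set limit, 3 SD over mean compound inhibition, cut at about 8.4% in these data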;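 also: inhibition rescues growth on 5-FOA so higher OD means more RAM inhibition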
RAM efflux-def: 5-FOA growth of efflux-deficient control yeast, dose response, counter-screen for RAM network inhibitor project, S. cerevisiae, OD615. shares compounds with RAM network inh. S. cerevisiae efflux-deficient reporter strain, 5-FOA growth OD615, 2 days. max inhibition, %. 1,200 tested, under 10 active. AID 1305, 2008; call rule not given here
Numbers stand for hits; n = inactive; x = no result given.

SMILES	BB579 growth dn	hDAT+cocaine	Measles CPE	Yeast lifespan up	WT yeast gro inh	RAM network inh	RAM efflux-def
Cc1cc2ccccn2c1C(=O)c1ccc([N+](=O)[O-])o1	x	x	x	x	n	n	x
CC1CN=C(N(C(=O)Nc2ccccc2)c2ccc(F)cc2)S1 (stereo not given)	n	n	n	n	n	n	x
CC(C)SCCCCOc1ccc2ccccc2c1	n	n	n	n	n	12	n
O=C(COC(=O)c1ccc(O)cc1)Nc1ccccc1[N+](=O)[O-]	x	x	x	x	n	n	x
CCCCCCOc1ccc(NC(=O)CC2C(=O)N(CC)C(=S)N2Cc2ccco2)cc1 (stereo not given)	n	x	n	n	61.7	17.0	n
CC(=O)Nc1ccc(S(=O)(=O)NC(CC(=O)NCCCN2CCOCC2)C(C)C)cc1 (stereo not given)	n	n	n	n	n	n	x
COc1ccc(C(=O)N/C(=C/c2ccco2)C(=O)NC2CCS(=O)(=O)C2)cc1 (stereo not given)	x	x	x	x	n	n	x
O=C(c1ccccc1C(=O)N(c1ccccc1)c1ccccc1)N1CCCCC1	n	x	n	n	n	n	x
Cc1cccc(Nc2nc(NCc3ccco3)c3ccccc3n2)c1	n	x	n	n	98	16	n
CC(C)c1ccc(CNc2cc(N3CCCC3)ccc2[N+](=O)[O-])cc1	n	n	n	n	n	19	n
CCOc1cc(/C=C2/SC(=Nc3ccccc3)N(Cc3cccnc3)C2=O)ccc1OCC#N	n	n	n	n	n	n	x
Cc1ccc(/C=C2\SC(N3CCN(C(c4ccccc4)c4ccccc4)CC3)=NC2=O)o1	n	x	n	n	n	n	x
Cc1c(C(=O)N2CCC(C)CC2)oc2ccc(S(=O)(=O)N3CCC4(CC3)OCCO4)cc12	n	n	n	n	n	n	x
CN(C)Cc1c(O)ccc2c3c(c(=O)oc12)CCCCC3	n	n	n	n	x	n	x
CN(C)c1nc(SCCOC(=O)COc2ccc(Cl)cc2Cl)nc(N(C)C)n1	n	x	105.1	n	n	11.6	n
Cc1ccccc1CN(c1ccc(C(=O)N/N=C/c2ccc(OCC(N)=O)cc2)cc1)S(C)(=O)=O	x	x	x	x	n	n	x
COC(=O)c1sc2nc(CN3CCN(c4cccc(C(F)(F)F)c4)CC3)[nH]c(=O)c2c1C	n	x	n	n	n	n	x
COC(=O)c1ccc(NC(=O)Cn2nc(C)cc2C)cc1	x	x	x	x	n	n	x
CC(C)OC(=O)CC(=O)CSc1nc(-c2ccc(F)cc2)cc(-c2ccccc2)c1C#N	n	x	n	n	n	14	n
O=C(CCCSc1nc2ccccc2[nH]1)Nc1nnc(-c2ccccc2)o1	n	n	n	n	n	14	n
CCOc1ccc(/C=C2/SC(=S)N(C(C(=O)O)c3ccccc3)C2=O)cc1OCC (stereo not given)	x	x	x	x	n	12.7	n
COc1cccc(-c2cc(C(=O)Nc3ccn(Cc4ccc(C)cc4)n3)no2)c1	x	x	x	x	n	17	n
COc1cc(-c2nnc(-c3ccccc3)o2)cc(OC)c1OC	n	n	n	x	n	23	n
O=C(Nc1ccc2c(c1)OCO2)c1ccc(COc2ccc3c(c2)CCC3)o1	n	n	n	n	n	11	n
C=CCn1cccc(/C=C/C(=O)c2ccc(C(C)(C)C)cc2)c1=S	n	x	n	n	n	17	n
SMILES	BB579 growth dn	hDAT+cocaine	Measles CPE	Yeast lifespan up	WT yeast gro inh	RAM network inh	RAM efflux-def
CCOC(=O)C1=C(c2ccccc2)N=c2s/c(=C\c3cc(OC)c(OC)c(OC)c3)c(=O)n2C1c1cccs1 (stereo not given)	n	n	n	n	n	12	n
OC1(c2ccc(Br)cc2)CN(c2ccccc2)C2=[N+]1CCS2 (stereo not given)	x	x	x	x	n	n	x
COc1cc(NS(=O)(=O)c2ccc(Nc3nc(-c4ccccc4)cs3)cc2)nc(OC)n1	n	x	n	n	n	11	n
CN(C)c1ccc(N=Nc2ccccc2C(=O)OCC(=O)NCC2CCCCC2)cc1	n	x	n	n	64	25	n
OCCCNc1nc(-c2ccc(Cl)cc2)nnc1-c1ccc(Br)cc1	n	x	n	n	n	n	x
CC12CCC(C(=O)NCc3cccnc3)(OC1=O)C2(C)C (stereo not given)	n	n	n	n	n	n	x
O=C1C2CC=CCC2C(=O)N1c1ccc(NCCc2cccc(F)c2)c([N+](=O)[O-])c1 (stereo not given)	n	x	n	n	n	n	x
COc1cccc(NC(=S)N(CCCN2CCCC2)Cc2ccco2)c1	x	x	x	x	n	n	x
Cc1ccc(Nc2nc(/N=C/N(C)C)n[nH]2)cc1C	x	x	x	x	n	n	x
COc1ccc(C2CC(c3ccc4ccccc4c3)=NN2C(=O)CSc2ncccn2)cc1 (stereo not given)	n	x	n	n	n	n	x
O=C(O)CSc1nc(-c2ccc(Cl)cc2)nc2c1oc1ccccc12	70.5	x	n	n	n	15.2	n
COc1ccccc1OC(=O)CCN1c2ccccc2Sc2ccccc21	n	x	n	n	n	14	n
COc1ccc(CN(C(=O)c2ccco2)c2ccccc2)cc1	n	n	n	x	n	n	x
CCCCn1c(SCC(=O)Nc2ccccc2C(F)(F)F)nc2ccsc2c1=O	n	n	n	n	n	11	n
O/N=C/c1cc(Br)ccc1OCc1cccc(F)c1	n	n	n	n	n	12	n
COc1cc(C2C(C#N)=C(N)OC3=C2C(=O)CCC3)c([N+](=O)[O-])cc1OC (stereo not given)	n	n	n	n	n	n	x
CCCCCC(=O)NC(NC(=S)N1CCOCC1)C(Cl)(Cl)Cl (stereo not given)	n	n	n	x	n	n	x
Cn1c(SCC(=O)N2CCc3ccccc32)nnc1-c1ccc(S(=O)(=O)N2CCCC2)cc1	n	x	n	n	n	12	n
O=C(O)c1ccc(Cl)c(S(=O)(=O)Nc2cccc(C(=O)Nc3cccc(C(F)(F)F)c3)c2)c1	x	x	x	x	n	12	n
COc1ccc(NC(=O)CSc2nc3ccccc3c(=O)n2CCNC(C)=O)c(OC)c1	n	n	n	n	n	11.9	n
COc1ccc(-c2nnc(SCC(=O)Nc3cc(F)ccc3C)o2)cc1	n	n	n	n	n	n	x
CCOC(=O)CSc1nc2ccccc2c(=O)n1C	n	n	n	n	n	n	x
Cc1cc(C)cc(NC(=S)NCCCO)c1	n	x	n	n	n	n	x
COc1ccc2c(c1)CC/C2=N\OC(=O)c1ccccc1OC	x	x	x	x	n	n	x
C/C=C(/C)C(=O)O[C@@H]1c2c(ccc3ccc(=O)oc23)O[C@@H]1C(C)(C)OC(=O)/C(C)=C\C	n	n	n	n	n	18	n

Bioassay records from PubChem.
